Assay results pooled from the literature.
Each line is one published result; the experiments were not run side by side.
Target: Rhodopsin kinase GRK7 (GRK7, Homo sapiens, UniProt Q8WTQ7)
Residues used in one study (Q8WTQ7 1-553): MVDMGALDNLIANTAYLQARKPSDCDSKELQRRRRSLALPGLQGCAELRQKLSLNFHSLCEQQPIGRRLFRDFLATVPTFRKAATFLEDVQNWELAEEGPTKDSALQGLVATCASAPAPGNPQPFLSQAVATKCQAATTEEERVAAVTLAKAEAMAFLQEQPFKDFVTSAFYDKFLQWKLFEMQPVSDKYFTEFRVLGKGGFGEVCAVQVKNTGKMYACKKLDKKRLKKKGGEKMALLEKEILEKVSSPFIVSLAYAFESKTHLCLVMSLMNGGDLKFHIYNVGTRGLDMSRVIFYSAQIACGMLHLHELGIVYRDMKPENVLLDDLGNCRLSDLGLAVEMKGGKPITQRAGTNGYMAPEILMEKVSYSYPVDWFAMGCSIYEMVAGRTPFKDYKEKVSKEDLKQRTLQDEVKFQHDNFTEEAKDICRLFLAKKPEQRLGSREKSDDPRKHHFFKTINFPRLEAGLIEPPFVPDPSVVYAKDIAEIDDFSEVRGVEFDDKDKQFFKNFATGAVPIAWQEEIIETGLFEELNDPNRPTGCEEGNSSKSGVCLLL

| SMILES | observed | mode | method | concentration | measurement | result |
| --- | --- | --- | --- | --- | --- | --- |
| CN1CC(Oc2cnc(C#N)cc2-c2ccn3nc(NC(=O)C4CC4)cc3c2)C1 | enzyme activity | inhibitor | – | 1 µM | inhibition | -8% |
| Cc1ccc(NC(=O)c2ccc(C)c(C(F)(F)F)c2)cc1C#Cc1nn(C2CCC(O)CC2)c2ncnc(N)c12 (centres unmarked) | cell-free assay | – | – | 10 µM | remaining signal | 101% |
| CC(C)(O)[C@H]1CC[C@H](Nc2ccc3ncc(-c4cccc(C(F)(F)F)c4)n3n2)CC1 | enzyme activity | inhibitor | – | 1 µM | remaining activity | 38% |
| O=C(N1CCS(=O)(=O)CC1)N1C[C@H](c2ccc(OC(F)(F)F)cc2)C[C@H](c2nc(C3CC3)no2)C1 | cell-free assay | – | competition with immobilised ligand | 1 µM | remaining binding | 100% |
| C#Cc1cccc(Nc2ncnc3cc(OCCOC)c(OCCOC)cc23)c1 | cell-free assay | – | – | 0.5 µM | remaining signal | 98.3% |
| Cc1cnc(NC2CCOCC2)nc1-n1cnc(C(=O)NC(CN)c2cc(F)cc(Cl)c2)c1 (centres unmarked) | enzyme activity | inhibitor | radiometric | 1 µM | remaining activity | 85% |
| CN1CCN(c2cnc3c(C4CCN(C(=O)c5ccc(OC(F)(F)F)cc5N)CC4)ncnc3c2)CC1 | cell-free assay | – | competition with immobilised ligand | 1 µM | remaining binding | 87% |
| CC(C)(C)c1nc(-c2cccc(NS(=O)(=O)c3c(F)cccc3F)c2F)c(-c2ccnc(N)n2)s1 | enzyme activity | inhibitor | radiometric | 1 µM | remaining activity | 76% |
| Cc1c(NC(=O)c2cc(C(N)=O)nc3cc(F)ccc23)c(C(F)(F)F)nn1Cc1ccc(C#N)cc1 | cell-free assay | – | competition with immobilised ligand | 1 µM | remaining binding | 75% |
| CCN(CC)c1ccc(C2=NNC(=O)CC2C)cc1[N+](=O)[O-] (centres unmarked) | enzyme activity | inhibitor | – | 10 µM | remaining activity | 100% |
| COc1cc2ncnc(Nc3ccc(Oc4ccccc4)c(C)c3C)c2cc1OC | enzyme activity | inhibitor | – | 1 µM | inhibition | 0% |
| Cc1sc(C(=O)NC2COC2)cc1-n1cc(NC(=O)Nc2c(F)cccc2Cl)cn1 | enzyme activity | inhibitor | – | 10 µM | remaining activity | 99.9% |
| CO[C@@H](C)c1c(Nc2ccc([C@H](N(C)C(=O)C3CCS(=O)(=O)CC3)C(F)(F)F)cc2)cnc2cc(Cl)nn12 | cell-free assay | – | competition with immobilised ligand | 1 µM | remaining binding | 100% |
| O=C1Nc2ccc(Cl)cc2C1=Cc1cc(Cl)c(O)c(Cl)c1 | cell-free assay | – | – | 0.5 µM | remaining signal | 97.3% |
| CCCOc1ccc([C@H]2[C@H](C(=O)O)[C@@H](c3ccc4c(c3)OCO4)CN2CC(=O)Nc2c(CC)cccc2CC)cc1 | cell-free assay | – | competition with immobilised ligand | 1 µM | remaining binding | 100% |
| Cc1ccc(C(=O)Nc2ccc(CN3CCN(C)CC3)c(C(F)(F)F)c2)cc1C#Cc1cnc2cccnn12 | enzyme activity | inhibitor | – | 23.5 nM | remaining activity | 94% |
| O=C1NC(=O)c2cc(Nc3ccc(F)cc3)c(Nc3ccc(F)cc3)cc21 | cell-free assay | – | – | 0.5 µM | remaining signal | 106% |
